According to ChEMBL document CHEMBL4840303, “Design, synthesis, biological evaluation and pharmacophore model analysis of novel tetrahydropyrrolo[3,4-c]pyrazol derivatives as potential TRKs inhibitors” (Eur J Med Chem, 2021):
pIC50: −log10 of the molar value.

Key:
[1] = test system: KM12; assay: Cell cycle arrest in human KM12 cells assessed as accumulation of cells at G2 phase at 125 nM measured after 48 hrs by AnnexinV-FITC/PI staining based flowcytometry method relative to control; assay type: functional
[2] = test system: KM12; assay: Cell cycle arrest in human KM12 cells assessed as accumulation of cells at S phase at 1000 nM measured after 48 hrs by AnnexinV-FITC/PI staining based flowcytometry method relative to control; assay type: functional
[3] = target: CYP2C9 (Homo sapiens, UniProt P11712); assay: Inhibition of CYP2C9 in human liver microsomes at 10 uM preincubated for 10 mins followed by addition of NADPH and measured after 15 mins by LC-MS/MS analysis; assay type: ADME; conditions: time 25 min
CYP2C9, sequence (P11712 whole entry): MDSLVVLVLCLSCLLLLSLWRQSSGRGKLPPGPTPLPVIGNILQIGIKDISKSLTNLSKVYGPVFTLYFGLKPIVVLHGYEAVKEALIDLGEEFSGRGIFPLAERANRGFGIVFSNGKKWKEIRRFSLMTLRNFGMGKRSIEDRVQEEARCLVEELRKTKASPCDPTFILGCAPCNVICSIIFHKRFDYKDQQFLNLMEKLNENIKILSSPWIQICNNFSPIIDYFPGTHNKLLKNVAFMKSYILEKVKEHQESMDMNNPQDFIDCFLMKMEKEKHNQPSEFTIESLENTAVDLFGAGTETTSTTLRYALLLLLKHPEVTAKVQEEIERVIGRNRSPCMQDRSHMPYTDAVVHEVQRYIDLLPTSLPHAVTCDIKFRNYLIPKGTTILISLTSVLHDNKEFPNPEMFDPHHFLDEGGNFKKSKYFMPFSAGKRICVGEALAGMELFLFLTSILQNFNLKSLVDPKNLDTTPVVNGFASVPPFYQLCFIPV
In short: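 Pooled human liver microsomes (0.253 mg/mL) with test compound at 10 µM and probe substrates: phenacetin (CYP1A2), diclofenac (CYP2C9), S-mephenytoin (CYP2C19), dextromethorphan (CYP2D6), midazolam (CYP3A4). 10 min preincubation at 37 °C, NADPH-regenerating system added, 15 min at 37 °C. Stopped with cold acetonitrile containing tolbutamide/labetalol internal standards, centrifuged, supernatant read by LC-MS/MS; % inhibition.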

[4] = test system: KM12; assay: Cell cycle arrest in human KM12 cells assessed as accumulation of cells at G1 phase at 62.5 nM measured after 48 hrs by AnnexinV-FITC/PI staining based flowcytometry method relative to control; assay type: functional
[5] = target: Focal adhesion kinase 1 (Homo sapiens) (UniProt Q05397); assay: Inhibition of recombinant GST-tagged full length human FAK expressed in baculovirus expression system at 1 uM measured by select screen assay
Focal adhesion kinase 1 (Homo sapiens), sequence (Q05397 2-1052 limits assumed): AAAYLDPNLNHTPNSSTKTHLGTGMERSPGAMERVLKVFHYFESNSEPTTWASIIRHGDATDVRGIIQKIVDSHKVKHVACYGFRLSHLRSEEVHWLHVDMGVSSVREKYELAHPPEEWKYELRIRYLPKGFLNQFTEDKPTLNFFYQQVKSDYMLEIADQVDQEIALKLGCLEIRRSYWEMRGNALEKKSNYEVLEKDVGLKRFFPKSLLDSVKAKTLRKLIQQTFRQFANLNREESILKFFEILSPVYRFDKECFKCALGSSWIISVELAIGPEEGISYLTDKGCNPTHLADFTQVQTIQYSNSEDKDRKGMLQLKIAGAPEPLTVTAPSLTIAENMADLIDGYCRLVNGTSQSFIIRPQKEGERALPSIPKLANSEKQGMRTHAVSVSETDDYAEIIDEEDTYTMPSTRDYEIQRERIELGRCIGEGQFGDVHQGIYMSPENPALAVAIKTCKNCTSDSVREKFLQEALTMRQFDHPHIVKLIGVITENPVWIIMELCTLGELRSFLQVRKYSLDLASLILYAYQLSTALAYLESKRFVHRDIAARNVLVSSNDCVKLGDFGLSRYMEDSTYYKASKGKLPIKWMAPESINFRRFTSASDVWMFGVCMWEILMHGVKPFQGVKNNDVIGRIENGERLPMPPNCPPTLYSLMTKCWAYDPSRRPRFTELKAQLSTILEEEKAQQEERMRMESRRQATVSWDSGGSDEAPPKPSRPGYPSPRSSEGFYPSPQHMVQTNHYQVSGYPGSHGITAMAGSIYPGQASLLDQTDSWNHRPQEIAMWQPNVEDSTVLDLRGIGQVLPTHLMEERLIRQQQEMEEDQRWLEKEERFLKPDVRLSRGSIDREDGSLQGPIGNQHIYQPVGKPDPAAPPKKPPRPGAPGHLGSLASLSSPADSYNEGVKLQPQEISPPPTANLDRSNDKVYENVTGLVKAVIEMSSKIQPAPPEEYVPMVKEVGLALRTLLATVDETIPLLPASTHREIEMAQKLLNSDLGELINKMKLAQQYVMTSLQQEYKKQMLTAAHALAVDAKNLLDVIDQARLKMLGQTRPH
In short: (§1)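 Single-concentration profiling at 1.0 µM in a 28-kinase SelectScreen panel; percent inhibition reported.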

[6] = test system: KM12; assay: Induction of apoptosis in human KM12 cells assessed as viable cells at 62.5 nM measured after 48 hrs by AnnexinV-FITC/PI staining based flowcytometry assay relative to control; assay type: functional; conditions: read-out: Activity
In short: (§2)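 10^5 cells in Annexin V binding buffer stained with FITC-Annexin V and PI for 10 min at room temperature in the dark, diluted with PBS and analysed by flow cytometry (FITC 494/518 nm, PI 535/617 nm).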

[7] = target: BDNF/NT-3 growth factors receptor (Homo sapiens, UniProt Q16620); assay: Inhibition of recombinant His-tagged human TRKB expressed in baculovirus expression system at 1 uM measured by select screen assay relative to control; in short: as §1
BDNF/NT-3 growth factors receptor, sequence (Q16620 32-822 limits assumed): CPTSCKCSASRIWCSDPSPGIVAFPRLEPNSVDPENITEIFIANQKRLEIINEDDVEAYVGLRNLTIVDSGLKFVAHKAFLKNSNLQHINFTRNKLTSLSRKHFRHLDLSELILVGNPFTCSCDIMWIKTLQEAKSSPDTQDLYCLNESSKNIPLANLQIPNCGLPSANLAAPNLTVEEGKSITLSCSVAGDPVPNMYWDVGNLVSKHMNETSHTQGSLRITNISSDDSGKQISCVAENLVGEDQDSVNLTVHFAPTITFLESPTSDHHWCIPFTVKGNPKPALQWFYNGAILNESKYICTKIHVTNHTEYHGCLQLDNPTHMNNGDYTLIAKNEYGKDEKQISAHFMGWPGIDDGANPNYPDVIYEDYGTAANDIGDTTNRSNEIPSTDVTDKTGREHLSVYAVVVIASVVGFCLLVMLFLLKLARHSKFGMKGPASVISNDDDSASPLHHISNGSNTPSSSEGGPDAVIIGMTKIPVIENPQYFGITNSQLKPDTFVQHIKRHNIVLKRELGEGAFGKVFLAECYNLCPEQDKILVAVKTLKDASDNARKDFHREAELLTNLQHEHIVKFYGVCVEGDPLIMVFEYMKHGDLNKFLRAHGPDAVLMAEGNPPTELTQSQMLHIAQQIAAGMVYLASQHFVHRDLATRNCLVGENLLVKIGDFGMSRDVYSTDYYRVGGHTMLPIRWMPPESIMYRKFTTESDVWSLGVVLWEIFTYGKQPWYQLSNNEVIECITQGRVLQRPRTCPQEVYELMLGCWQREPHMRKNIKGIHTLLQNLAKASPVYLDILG

[8] = test system: KM12; assay: Cell cycle arrest in human KM12 cells assessed as accumulation of cells at greater G1 phase at 500 nM measured after 48 hrs by AnnexinV-FITC/PI staining based flowcytometry method relative to control; assay type: functional
[9] = test system: KM12; assay: Cell cycle arrest in human KM12 cells assessed as accumulation of cells at S phase at 500 nM measured after 48 hrs by AnnexinV-FITC/PI staining based flowcytometry method relative to control; assay type: functional
[10] = target: Serine/threonine-protein kinase PAK 4 (Homo sapiens) (UniProt O96013); assay: Inhibition of recombinant GST-tagged human PAK4 (295 to 591 residues) expressed in baculovirus expression system at 1 uM measured by select screen assay relative to control; in short: as §1
Serine/threonine-protein kinase PAK 4 (Homo sapiens), sequence (O96013 whole entry, looked up, the tested form may be a part): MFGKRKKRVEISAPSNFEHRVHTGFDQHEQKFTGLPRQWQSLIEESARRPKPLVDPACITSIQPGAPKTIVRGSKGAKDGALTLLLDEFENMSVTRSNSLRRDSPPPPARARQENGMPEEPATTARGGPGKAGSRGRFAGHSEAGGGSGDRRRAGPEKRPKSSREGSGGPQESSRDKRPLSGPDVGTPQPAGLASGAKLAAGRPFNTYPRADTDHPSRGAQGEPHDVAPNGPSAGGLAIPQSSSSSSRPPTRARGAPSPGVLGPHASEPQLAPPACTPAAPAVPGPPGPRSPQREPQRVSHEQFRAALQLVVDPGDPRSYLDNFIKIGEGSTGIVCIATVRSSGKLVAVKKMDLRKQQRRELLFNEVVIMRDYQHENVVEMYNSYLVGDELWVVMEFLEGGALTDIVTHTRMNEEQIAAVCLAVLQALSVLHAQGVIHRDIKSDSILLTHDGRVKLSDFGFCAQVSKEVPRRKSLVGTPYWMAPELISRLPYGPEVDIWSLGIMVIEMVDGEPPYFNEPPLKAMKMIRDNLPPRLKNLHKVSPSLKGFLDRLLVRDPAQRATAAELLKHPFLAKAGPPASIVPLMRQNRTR

[11] = Stability in human plasma assessed as compound remaining incubated for 60 mins by LC-MS/MS analysis; assay type: ADME, cell-free; conditions: read-out: Stability
In short: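 Pooled frozen human plasma thawed at 37 °C, centrifuged to remove clots, pH adjusted to 7.4 if required. Spiked to 2 µM final (from 100 µM dosing solution), in duplicate, incubated at 37 °C in a water bath. Sampled at 0, 10, 30, 60 and 120 min, quenched with acetonitrile stop solution containing internal standards, centrifuged, and supernatant analysed by LC-MS/MS for percent remaining.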

[12] = target: Dual specificity mitogen-activated protein kinase kinase 1 (Homo sapiens) (UniProt Q02750); assay: Inhibition of recombinant His-tagged full length human MEK expressed in baculovirus expression system at 1 uM measured by select screen assay relative to control; in short: as §1
Dual specificity mitogen-activated protein kinase kinase 1 (Homo sapiens), sequence (Q02750 whole entry, the tested form may be a part): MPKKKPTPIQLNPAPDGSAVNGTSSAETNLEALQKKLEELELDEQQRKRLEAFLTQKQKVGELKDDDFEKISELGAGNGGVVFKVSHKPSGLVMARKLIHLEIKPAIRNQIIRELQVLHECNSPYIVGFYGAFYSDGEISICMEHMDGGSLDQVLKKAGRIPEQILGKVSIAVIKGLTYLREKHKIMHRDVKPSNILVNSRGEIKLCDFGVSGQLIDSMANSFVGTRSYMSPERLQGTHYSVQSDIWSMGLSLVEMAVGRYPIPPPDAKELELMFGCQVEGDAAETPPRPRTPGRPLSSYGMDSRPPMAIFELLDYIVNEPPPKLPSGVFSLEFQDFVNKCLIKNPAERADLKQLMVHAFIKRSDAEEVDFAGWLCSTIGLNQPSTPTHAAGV

[13] = target: T1, NT-3 growth factor receptor (Homo sapiens, UniProt Q16288); assay: Inhibition of N-terminal GST-tagged human TRKC (456 to 825 residues) expressed in Sf21 using TK as substrate in presence of ATP measured after 40 mins by HTRF assay
[14] = test system: KM12; assay: Induction of apoptosis in human KM12 cells assessed as late apoptotic cells at 250 nM measured after 48 hrs by AnnexinV-FITC/PI staining based flowcytometry assay relative to control; assay type: functional
In short: (§3)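 They were detached with trypsin, washed twice in PBS, and 10^5 cells were suspended in Annexin V binding buffer. Cells were stained with FITC-Annexin V and PI for 10 min at room temperature in the dark, diluted with PBS and analysed by flow cytometry.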

[15] = test system: THLE-2; assay: cells; conditions: Homo sapiens, THLE-2, 72 h
[16] = test system: KM12; assay: Cell cycle arrest in human KM12 cells assessed as accumulation of cells at S phase at 125 nM measured after 48 hrs by AnnexinV-FITC/PI staining based flowcytometry method relative to control; assay type: functional
[17] = target: AMP-activated protein kinase, AMPK (Homo sapiens) (UniProt P54646+O43741+P54619+Q9UGJ0+Q9Y478+Q13131+Q9UGI9); assay: Inhibition of recombinant GST-tagged His-tagged full length human AMPK expressed in baculovirus expression system at 1 uM measured by select screen assay; in short: as §1
[18] = test system: KM12; assay: Cell cycle arrest in human KM12 cells assessed as accumulation of cells at less G1 phase at 62.5 nM measured after 48 hrs by AnnexinV-FITC/PI staining based flowcytometry method relative to control; assay type: functional
[19] = test system: KM12; assay: Induction of apoptosis in human KM12 cells assessed as early apoptotic cells at 62.5 nM measured after 48 hrs by AnnexinV-FITC/PI staining based flowcytometry assay relative to control; assay type: functional; in short: as §3
[20] = MRT in Sprague dawley rat at 1 mg/kg, iv; assay type: ADME, organism-based; conditions: in vivo
In short: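 Male-unspecified SD rats, n = 3 per group, single i.v. dose 1 mg/kg or oral 3 mg/kg. Blood drawn into heparin tubes at set times, centrifuged at 4 °C, plasma quantified by LC-MS/MS; noncompartmental parameters fitted.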

[21] = Half life in Sprague dawley rat at 3 mg/kg, po; assay type: ADME, organism-based; conditions: in vivo
In short: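 Blood was collected into heparin tubes at specified time points and centrifuged at once (4 °C, 4000 rpm, 20 min). Plasma levels were quantified by LC-MS/MS. Parameters came from noncompartmental analysis.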

[22] = test system: KM12; assay: Induction of apoptosis in human KM12 cells assessed as late apoptotic cells at 62.5 nM measured after 48 hrs by AnnexinV-FITC/PI staining based flowcytometry assay relative to control; assay type: functional; in short: as §3
[23] = test system: KM12; assay: Induction of apoptosis in human KM12 cells assessed as necrotic cells at 250 nM measured after 48 hrs by AnnexinV-FITC/PI staining based flowcytometry assay relative to control; assay type: functional; in short: as §2
[24] = target: T1, NT-3 growth factor receptor; assay: Inhibition of recombinant His-tagged human TRKC expressed in baculovirus expression system at 1 uM measured by select screen assay relative to control; in short: as §1
[25] = test system: KM12; assay: Cell cycle arrest in human KM12 cells assessed as accumulation of cells at G1 phase at 500 nM measured after 48 hrs by AnnexinV-FITC/PI staining based flowcytometry method relative to control; assay type: functional

inhibition at 0.25 h, 10 µM [3]: 16%
inhibition [5]: 51%
inhibition [7]: 100%
inhibition [10]: 4%
remaining at 1 h [11]: 99.2%
inhibition [12]: 8%
pIC50 [13]: 7.96
pIC50 [15]: < 4.00
inhibition [17]: 53%
MRT [20]: 1.85 h
half-life [21]: 1.89 h
inhibition [24]: 99%
SMILES: CN1CCN(c2ccc(C(=O)Nc3n[nH]c4c3CN(Cc3cc(F)cc(F)c3)C4(C)C)cc2)CC1
Activity [1]: 11.5%
Activity [2]: 7.22%
Activity [4]: 40.3%
viability at 0.0625 µM [6]: 70.5%
Activity [8]: 1.57%
Activity [9]: 6.56%
Activity [14]: 36.84%
Activity [16]: 21.5%
Activity [18]: 3.63%
Activity [19]: 19.55%
Activity [22]: 9.89%
Activity [23]: 0.04%
Activity [25]: 73.9%
